Dynein cargo inh = dynein cargo transport inhibition. 3617.4 mouse cells, GR-EGFP nuclear translocation imaging; test concentration mostly 20 µM; stimulated with dexamethasone, 1 µM; stronger effect = lower value. 0.47% of 220,000 active. z-score, hits read low. AID 1381;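 active = plate z-score of nuclear minus cytoplasmic receptor signal below a set negative limit, without overly bright fluorescence or cell loss, cut at about -3.5 in these data, passing the limit was not always enough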;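 note: z-score of nuclear minus cytoplasmic ring GR-EGFP intensity difference per well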
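Buffer or medium – tet-free medium with charcoal-stripped serum · Signal – automated 10x imaging of fixed Hoechst-stained cells · Also added – dexamethasone agonist, 1.0 µM final, for 30 min · Incubation – induction 48 h, compound 1 h, agonist 30 min · Read-out – GR-EGFP nuclear translocation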
Insulin prom inh = TRM-6 insulin promoter activity inhibition; inhibition, % at 2 µM; TRM-6 cells, insulin promoter-eGFP reporter, imaging; reporter expression induced with tamoxifen; 0.9% of 130,000 active; AID 1273;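 active = inhibition above the mean plus 3 SD, with well images judged a real hit on visual review, cut at about 60% in these data, passing the limit was not always enough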
Ins promoter up = MIN6 insulin promoter up-regulation; MIN6 insulin promoter-GFP reporter, high-content imaging; stronger effect = higher value; AID 1625; z-score at 5 µM; 0.3% of 190,000 active;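 active = z-score above 3 at 5 µM with at least 500 cells counted in the well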
Autophagy mod = alters autophagy in cells. MEF GFP-LC3 puncta imaging; test concentration mostly 10 µM. calls only at 10 µM (by protocol). 0.98% of 190,000 active. AID 463193;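 active = percentage of spot-positive cells more than 3 SD above its plate mean, without a fluorescence outlier flag or 80% toxicity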;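 note: spot-positive cell cutoff set from DMSO-treated cells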
Numbers without * were called inactive; i = inactive; ? = inconclusive; . = not tested or not shown; + = active, no number. Most compounds without a hit are left out; they make up all but 2% or so of the library.

SMILES | Dynein cargo inh | Insulin prom inh | Ins promoter up | Autophagy mod
CCOC(=O)c1sc(NC(=O)CSc2n[nH]c(-c3ccccc3)n2)c(C#N)c1C | -1.09 | . | 1.04 | +
COc1ccc(/C=N\Nc2ncc(F)c(N3CCOCC3)n2)cc1OC | -0.932 | . | -0.21 | .
C(=C\c1nc(-c2cccnc2)no1)/c1ccccc1 | 0.482 | 70.4* | -1.57 | i
C/C(N)=C(/C#N)C(=O)COC(=O)CNS(=O)(=O)c1c(F)cccc1F | 0.745 | -20.0 | 0.17 | i
CC(C)CNC(=O)CN(c1cccc(Cl)c1)S(C)(=O)=O | -0.114 | . | 0.31 | i
CCN(CC)S(=O)(=O)c1cc(OC)c(Cl)cc1OC | -0.899 | . | -0.39 | i
COc1ccc(CNC(=O)Cn2cncn2)cc1OC | 1.26 | 88.9* | 0.16 | i
Cc1cccc(C)c1NC(=O)CS(=O)CC(=O)NCC1OCCc2ccccc21 (stereo not drawn) | 0.462 | . | 1.06 | i
COc1ccccc1OS(=O)(=O)c1ccc(NC(C)=O)cc1 | 0.929 | . | -0.58 | i
Cc1cc(C)c(C(=O)CN2C(=O)NC3(CCCCCC3)C2=O)cc1C | -1.11 | . | -0.86 | +
CCOC(=O)Cn1nc(C)n(-c2c(C)cccc2C)c1=O | -0.582 | . | 2.14 | i
CC1(C)OC(=O)C(=CNn2cnc3ccccc3c2=O)C(=O)O1 | -0.0965 | 81.8* | -0.65 | i
Cc1ccc(CN2CCN(Cc3cccc4nccnc34)CC2CCO)cc1 (stereo not drawn) | -0.0577 | . | -0.07 | .
O=C(c1ccc2c(c1)OCO2)N1CCCC1 | -0.211 | -36.1 | 8.93* | i
O=[N+]([O-])c1cc(-c2nnc(-c3ccccc3)o2)ccc1Oc1ccc(Cl)cc1 | -0.27 | . | 0.07 | i
O=C(O)[C@H]1CCCC[C@H]1C(=O)NCCNC(=O)[C@@H]1CCCC[C@@H]1C(=O)O | -0.793 | 100.0* | 0.51 | i
COc1ccc(S(=O)(=O)Nc2ccccc2C(F)(F)F)cc1 | -0.683 | -11.1 | 1.06 | i
C=CCNC(=O)C1CCN(S(=O)(=O)c2ccc(Br)cc2)CC1 | 0.798 | . | 3.14* | i
COc1ccc(CCNC(=O)C2CCN(S(=O)(=O)c3c(C)noc3C)CC2)cc1OC | 0.145 | 65.5* | -0.71 | i
Cc1cc(C)c[n+](-c2nc3ccccc3nc2[N-]S(=O)(=O)c2ccc(Br)s2)c1 | 1.07 | -93.5 | 0.12 | +
COc1ccc(-c2nc3c(c(SCC(=O)N4CCOCC4)n2)COC(C)(C)C3)cc1 | -0.372 | 60.7* | 0.18 | i
c1cnc2ccc(C(c3nnnn3C3CCCCC3)N3CCN(C4CCCCC4)CC3)cc2c1 (stereo not drawn) | -0.648 | 60.0 | . | +
CCc1ccccc1S(=O)(=O)Cc1ccc(C(=O)N2CCN(c3ccccc3OC)CC2)o1 | -0.909 | . | 0.57 | +
FC(F)(F)c1ccc2c(c1)nc1n2CCCC1 | -0.315 | 73.1* | 0.39 | i
O=C(O)/C=C/c1ccc([N+](=O)[O-])o1 | -0.542 | . | -0.22 | i
SMILES | Dynein cargo inh | Insulin prom inh | Ins promoter up | Autophagy mod
COC(=O)c1ccccc1NC(=O)C1CC(=O)N(c2ccc(F)cc2)C1 (stereo not drawn) | 1.71 | 71.4* | 1.46 | i
COc1ccccc1C1(O)CCN(CC(=O)Nc2nc(-c3ccccc3)cs2)CC1 | -0.799 | . | -0.98 | i
COCCCNCCCCOc1ccc(OCc2ccccc2)cc1 | 1.75 | . | -0.58 | i
O=C(Cc1c[nH]c2ccccc12)NCc1ccccc1F | 0.271 | . | -0.63 | i
CC(C)CNC(=O)Cn1c(=O)c2c(ncn2CC(C)C)n(Cc2ccccc2)c1=O | -0.581 | . | -0.12 | +
COC(=O)c1ccc(C#Cc2ccccc2)o1 | -0.385 | . | -0.19 | .
CCOC(=O)c1c(NC(=O)CN2C(=O)NC3(CCCCC3C)C2=O)sc(C)c1C (stereo not drawn) | -0.444 | 26.7 | 0.17 | i
CC(C)C(c1nnnn1C1CCCC1)N1CCOCC1 (stereo not drawn) | 0.155 | -469.2 | 3.02* | i
O=C(/C=C/c1ccc(N2CCC(c3ccccc3)=N2)cc1)c1ccccc1 | -5.73* | -455.6 | . | ?
Cc1cc(C)c2c(c1)/C(=c1/sc3n(c1=O)CN(c1ccccc1)CN=3)C(=O)N2 | -0.327 | . | . | .
Fc1ccc2nc3[nH]c4ccccc4c3nc2c1 | -0.0465 | 90.9* | -0.32 | i
CCc1ccc(NC(=O)CS(=O)CC(=O)NC(C)CCc2ccco2)cc1 (stereo not drawn) | 0.776 | . | . | +
COC(=O)c1ccc(C)c(NS(=O)(=O)c2ccc(OC)cc2)c1 | -0.0141 | 100.0* | -1.54 | +
O=C1CC(N2CCN(Cc3ccccc3)CC2)C(=O)N1c1ccccc1 (stereo not drawn) | -0.217 | . | -0.8 | i
NS(=O)(=O)c1ccc(NC(=O)COC(=O)c2cnccn2)cc1 | 0.575 | . | 0.78 | i
Cc1nn2c(nc1=O)SCC(c1ccccc1)=N2 | 1.26 | 81.6* | 0.46 | i
Cc1ccc(N/C(=C\C(=O)c2ccccc2)C(=O)O)cc1 | 2.51 | 33.3 | . | i
COc1ccc(C2Nc3ccccc3C(=O)N2C2CCCCC2)cc1 (stereo not drawn) | -0.599 | 11.1 | -0.13 | i
CCOC(=O)N1CCC(NC(=O)C(Cc2ccccc2)NC(=O)C2CCCCC2)CC1 (stereo not drawn) | -0.768 | -22.6 | -1.09 | i
Fc1ccc(NC(=S)NCCN2CCOCC2)cc1 | -0.417 | 40.7 | 0.68 | i
COC(=O)c1sc2nc(C)nc(SCC(=O)C(C)(C)C)c2c1C | 0.778 | 42.9 | -1.54 | i
c1cc2c3c(cccc3c1)C(N1CCN(C3=Nc4cccc5cccc3c45)CC1)=N2 | -1.98 | 6.7 | . | i
COc1cc(OC)cc(-n2nnnc2SCC(=O)Nc2ccc(C(C)=O)cc2)c1 | -0.72 | . | . | +
Cc1ccsc1/C=N/NC(=O)c1ccc(Cn2cc(Br)cn2)o1 | 0.922 | 15.4 | -0.08 | +
c1ccc(CSc2nc3ccccc3[nH]2)cc1 | 2.13 | . | 0.21 | .
SMILES | Dynein cargo inh | Insulin prom inh | Ins promoter up | Autophagy mod
CCn1c(N)[n+](CC(=O)Nc2ccc(SC(F)F)cc2)c2ccccc21 | 0.056 | . | 0.1 | .
CCOC(=O)/C=c1\s/c(=C\c2ccc3cc(OC)ccc3c2)c(=O)n1CC(=O)NCC1CCCO1 (stereo not drawn) | 1.91 | . | -0.97 | +
COCCCn1c(=O)/c(=C\c2ccccc2OC(F)F)s/c1=C(/C#N)C(=O)NCCOC | 0.412 | . | -0.56 | .
O=C(CC1SC2=NCCN2C1=O)Nc1ccc(Cl)cc1 (stereo not drawn) | 0.438 | 76.9* | -0.88 | +
Cc1ccc(C)c2[nH]c(=O)c(CN(CCN3CCCC3)C(=O)Nc3cccc(Cl)c3)cc12 | -2.33 | -2.9 | . | +
CCSc1nc(=S)n(Cc2ccccc2)c(C)c1C(C)=O | 0.0456 | -41.7 | -0.81 | i
COCC1CCN(Cc2nc(-c3cccs3)no2)C1 (stereo not drawn) | -0.469 | . | -0.04 | i

Compound activity (PubChem)
